From ChEMBL document CHEMBL3853298, “Total synthesis and in vitro bioevaluation of clavaminols A, C, H & deacetyl clavaminol H as potential chemotherapeutic and antibiofilm agents” (Eur J Med Chem, 2016)
≈ marks a conversion by molar mass, not a printed value.

Columns and labels:
[1] = test system: Staphylococcus aureus; assay: Antibacterial activity against Staphylococcus aureus MLS16 MTCC 2940 after 24 hrs by well diffusion method; format: functional; conditions: MLS16 MTCC 2940, 24 h
Summary of the method: (§1)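 Bacteria spread (0.1 mL suspension) on Mueller-Hinton agar; 6.0 mm wells loaded with compound over a 250 to 0.48 per-well dose range, methanol as negative control. Incubated 24 h at 37 °C. MIC taken as the lowest concentration still giving an inhibition zone. Duplicates, mean reported.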

[2] = test system: Candida albicans; assay: Fungicidal activity against Candida albicans MTCC 227 after 24 hrs; format: functional; conditions: MTCC 227, 24 h
Summary of the method: (§2)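 Candida grown overnight in Mueller Hinton broth. Compound serially diluted in the same broth from 150 to 0 and inoculated to a final 1.5 × 10^8 CFU/mL (0.5 McFarland), then 24 h at 37 °C. Tube contents plated onto Mueller Hinton agar for 24 h at 37 °C. MFC is the lowest concentration killing the yeast. Duplicates.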

[3] = Cytotoxicity against human HeLa cells assessed as cell growth inhibition by MTT assay; format: functional, cell-based
[4] = test system: Escherichia coli; assay: Antibacterial activity against Escherichia coli MTCC 739 after 24 hrs by well diffusion method; format: functional; conditions: MTCC 739, 24 h; summary of the method: as §1
[5] = test system: Pichia sporocuriosa; assay: Fungicidal activity against Issatchenkia hanoiensis MTCC 4755 after 24 hrs; format: functional; conditions: MTCC 4755, 24 h
Summary of the method: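 Broth dilution in Mueller Hinton broth with serial compound concentrations from […]. Overnight Candida cultures added to a final 1.5 × 10^8 CFU/mL (0.5 McFarland). Incubated 24 h at 37 °C, then 10 µL of each tube plated on Mueller Hinton agar for 24 h at 37 °C. MFC taken as the lowest concentration that kills the strain. Run in duplicate.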

[6] = test system: Pseudomonas aeruginosa; assay: Antibiofilm activity against Pseudomonas aeruginosa MTCC 2453 incubated for 24 hrs under static condition by crystal violet staining-based assay; format: functional
Summary of the method: (§3)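 Strains grown overnight in tryptone soy broth with 0.5% glucose. Compound (250 to 0) mixed with inoculum at 5 × 10^5 CFU/mL in polystyrene microtiter plates. Non-adherent cells washed off with PBS; wells stained with 0.1% crystal violet, dye solubilised in 95% ethanol, absorbance read at 540 nm. IC50 for 50% biofilm inhibition taken from dose-response curves. Triplicates, mean ± S.D.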

[7] = test system: Staphylococcus aureus; assay: Bactericidal activity against Staphylococcus aureus MLS16 MTCC 2940 after 24 hrs; format: functional; conditions: MLS16 MTCC 2940, 24 h
Summary of the method: (§4)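 Broth macrodilution in Mueller Hinton broth, compound serially diluted from 150 down to 0. Overnight bacterial culture added to a final 1.5 × 10^8 CFU/mL (0.5 McFarland), 24 h at 37 °C. Suspension then subcultured onto Mueller Hinton agar for 24 h at 37 °C. MBC is the lowest concentration killing the strain. Duplicates.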

[8] = test system: Candida albicans; assay: Antifungal activity against Candida albicans MTCC 854 after 24 hrs by well diffusion method; format: functional; conditions: MTCC 854, 24 h
Summary of the method: (§5)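 Candida/Issatchenkia lawns (0.1 mL suspension) on Mueller-Hinton agar; 6.0 mm bored wells receive compound across a 250 to 0.48 per-well dose range, methanol as negative control. Plates kept 24 h at 30 °C. MIC is the lowest concentration producing a visible inhibition zone. Duplicate runs, mean values.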

[9] = test system: Candida albicans; assay: Fungicidal activity against Candida albicans MTCC 3958 after 24 hrs; format: functional; conditions: MTCC 3958, 24 h; summary of the method: as §2
[10] = test system: Escherichia coli; assay: Bactericidal activity against Escherichia coli MTCC 739 after 24 hrs; format: functional; conditions: MTCC 739, 24 h; summary of the method: as §4
[11] = test system: Staphylococcus aureus; assay: Antibiofilm activity against Staphylococcus aureus MTCC 96 incubated for 24 hrs under static condition by crystal violet staining-based assay; format: functional; summary of the method: as §3
[12] = test system: Staphylococcus aureus; assay: Bactericidal activity against Staphylococcus aureus MTCC 96 after 24 hrs; format: functional; conditions: MTCC 96, 24 h; summary of the method: as §4
[13] = Cytotoxicity against human SKOV3 cells assessed as cell growth inhibition by MTT assay; format: functional, cell-based; conditions: SK-OV-3
[14] = test system: Candida albicans; assay: Antifungal activity against Candida albicans MTCC 3018 after 24 hrs by well diffusion method; format: functional; conditions: MTCC 3018, 24 h; summary of the method: as §5
[15] = test system: Nakaseomyces glabratus; assay: Fungicidal activity against Candida glabrata MTCC 3019 after 24 hrs; format: functional; conditions: MTCC 3019, 24 h; summary of the method: as §2
[16] = test system: Candida albicans; assay: Fungicidal activity against Candida albicans MTCC 4748 after 24 hrs; format: functional; conditions: MTCC 4748, 24 h; summary of the method: as §2
[17] = test system: Candida albicans; assay: Fungicidal activity against Candida albicans MTCC 3017 after 24 hrs; format: functional; conditions: MTCC 3017, 24 h; summary of the method: as §2
[18] = Cytotoxicity against human MCF7 cells assessed as cell growth inhibition by MTT assay; format: functional, cell-based
[19] = test system: Micrococcus luteus; assay: Bactericidal activity against Micrococcus luteus MTCC 2470 after 24 hrs; format: functional; conditions: MTCC 2470, 24 h; summary of the method: as §4
[20] = test system: [Candida] aaseri; assay: Antifungal activity against Candida aaseri MTCC 1962 after 24 hrs by well diffusion method; format: functional; conditions: Yamadazyma aaseri, MTCC 1962, 24 h; summary of the method: as §5
[21] = test system: Bacillus subtilis; assay: Antibiofilm activity against Bacillus subtilis MTCC 121 incubated for 24 hrs under static condition by crystal violet staining-based assay; format: functional; summary of the method: as §3
[22] = Antifungal activity against Candida parapsilosis MTCC 1744 after 24 hrs by well diffusion method; format: functional; summary of the method: as §5
[23] = test system: Micrococcus luteus; assay: Antibacterial activity against Micrococcus luteus MTCC 2470 after 24 hrs by well diffusion method; format: functional; conditions: MTCC 2470, 24 h; summary of the method: as §1
[24] = test system: Escherichia coli; assay: Antibiofilm activity against Escherichia coli MTCC 739 incubated for 24 hrs under static condition by crystal violet staining-based assay; format: functional; summary of the method: as §3
[25] = test system: Candida albicans; assay: Fungicidal activity against Candida albicans MTCC 1637 after 24 hrs; format: functional; conditions: MTCC 1637, 24 h; summary of the method: as §2
[26] = test system: Bacillus subtilis; assay: Bactericidal activity against Bacillus subtilis MTCC 121 after 24 hrs; format: functional; conditions: MTCC 121, 24 h; summary of the method: as §4
[27] = test system: Micrococcus luteus; assay: Antibiofilm activity against Micrococcus luteus MTCC 2470 incubated for 24 hrs under static condition by crystal violet staining-based assay; format: functional; summary of the method: as §3

For `CCCCCCCCC[C@H](O)[C@@H](C)N` [CLAVAMINOL A], the MIC [1] was 3.9 µg/mL (≈ 19.4 µM), the MFC [2] was 31.2 µg/mL (≈ 155 µM) and the IC50 [3] was 15.4 µM. It also gave an MIC [4] of 7.8 µg/mL (≈ 38.7 µM), an MFC [5] of 62.5 µg/mL (≈ 310 µM) and an INH [6] of 3.6 µg/mL. It also gave an MBC [7] of 7.8 µg/mL (≈ 38.7 µM), an MIC [8] of 15.6 µg/mL (≈ 77.5 µM) and an MFC [9] of 62.5 µg/mL (≈ 310 µM). The MBC [10] was 15.6 µg/mL (≈ 77.5 µM), the IC50 [11] was 4.2 µg/mL (≈ 20.9 µM) and the MBC [12] was 15.6 µg/mL (≈ 77.5 µM). For the same compound, the IC50 [13] was 12.5 µM, the MIC [14] was 15.6 µg/mL (≈ 77.5 µM) and the MFC [15] was 31.2 µg/mL (≈ 155 µM). It also gave an MFC [16] of 62.5 µg/mL (≈ 310 µM), an MFC [17] of 31.2 µg/mL (≈ 155 µM) and an IC50 [18] of 18.2 µM. For the same compound, the MBC [19] was 7.8 µg/mL (≈ 38.7 µM), the MIC [20] was 62.5 µg/mL (≈ 310 µM) and the IC50 [21] was 4.3 µg/mL (≈ 21.4 µM). For the same compound, the MIC [22] was 31.2 µg/mL (≈ 155 µM), the MIC [23] was 1.9 µg/mL (≈ 9.44 µM) and the INH [24] was 5.2 µg/mL. It also gave an MFC [25] of 62.5 µg/mL (≈ 310 µM), an MBC [26] of 15.6 µg/mL (≈ 77.5 µM) and an IC50 [27] of 0.8 µg/mL (≈ 3.97 µM).
